Test results as given in ChEMBL document CHEMBL1152430, “Selective inhibition of nicotinamide adenine dinucleotide kinases by dinucleoside disulfide mimics of nicotinamide adenine dinucleotide analogues” (Bioorg Med Chem, 2009).
Activity calls are given as the source filed them. No cut-off for these calls is given here.

Experiments:
[1] = Binding affinity to penicillopepsin
[2] = Inhibition of Listeria monocytogenes NADK1
[3] = molecular target: L-lactate dehydrogenase (Homo sapiens) (UniProt V9HWB9); assay: Inhibition of human LDH
Homo sapiens = organism: Homo sapiens; assay: (§1) Inhibition of human IMPDH
NAD kinase [4] = molecular target: T1, NAD kinase (Homo sapiens, UniProt O95544); assay: Inhibition of human NAD kinase by modified HPLC based assay
T1 sequence (O95544 whole entry): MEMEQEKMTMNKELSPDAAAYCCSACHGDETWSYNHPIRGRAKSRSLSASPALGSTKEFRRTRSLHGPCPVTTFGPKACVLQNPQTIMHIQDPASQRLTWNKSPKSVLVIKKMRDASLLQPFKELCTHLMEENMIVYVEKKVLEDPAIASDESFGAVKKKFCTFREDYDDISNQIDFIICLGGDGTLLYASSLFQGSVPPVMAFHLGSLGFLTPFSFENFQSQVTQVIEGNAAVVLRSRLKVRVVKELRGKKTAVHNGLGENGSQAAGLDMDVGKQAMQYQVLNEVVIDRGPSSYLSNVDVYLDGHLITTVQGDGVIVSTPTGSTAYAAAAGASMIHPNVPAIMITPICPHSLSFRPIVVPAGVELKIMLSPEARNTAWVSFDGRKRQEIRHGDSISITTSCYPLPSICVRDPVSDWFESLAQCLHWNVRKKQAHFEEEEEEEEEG

[5] = molecular target: L-lactate dehydrogenase (Homo sapiens) (UniProt V9HWB9); assay: Inhibition of human LDH at 100 uM
NAD kinase [6] = molecular target: T2, NAD kinase (Mycobacterium tuberculosis, UniProt P9WHV7); assay: Inhibition of Mycobacterium tuberculosis NAD kinase by modified HPLC based assay
T2 sequence (P9WHV7 whole entry): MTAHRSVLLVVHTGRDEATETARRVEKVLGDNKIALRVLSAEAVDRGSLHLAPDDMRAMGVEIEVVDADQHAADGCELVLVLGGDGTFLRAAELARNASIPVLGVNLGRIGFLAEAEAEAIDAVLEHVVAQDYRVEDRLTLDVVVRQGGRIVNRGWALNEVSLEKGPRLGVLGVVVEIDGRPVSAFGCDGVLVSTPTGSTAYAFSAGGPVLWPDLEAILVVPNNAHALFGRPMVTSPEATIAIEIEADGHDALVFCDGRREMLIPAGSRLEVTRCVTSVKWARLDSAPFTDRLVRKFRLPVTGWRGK
Summary of the method: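 Purified-to-homogeneity M. tuberculosis NAD kinase incubated at 37 °C in 50 mM Tris/HCl pH 8.0, 20 mM MgCl₂ with ATP and NAD substrates, without or with varying inhibitor concentrations. Reaction stopped with HClO₄, neutralized with K₂CO₃, nucleotides resolved by reversed-phase C18 HPLC with potassium phosphate pH 6.0/methanol gradient.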

[7] = molecular target: Inosine-5'-monophosphate dehydrogenase 1 (Homo sapiens) (UniProt P20839); assay: Inhibition of human IMPDH1 at 100 uM
Chain of Inosine-5'-monophosphate dehydrogenase 1 (Homo sapiens) (P20839 2-514 limits assumed): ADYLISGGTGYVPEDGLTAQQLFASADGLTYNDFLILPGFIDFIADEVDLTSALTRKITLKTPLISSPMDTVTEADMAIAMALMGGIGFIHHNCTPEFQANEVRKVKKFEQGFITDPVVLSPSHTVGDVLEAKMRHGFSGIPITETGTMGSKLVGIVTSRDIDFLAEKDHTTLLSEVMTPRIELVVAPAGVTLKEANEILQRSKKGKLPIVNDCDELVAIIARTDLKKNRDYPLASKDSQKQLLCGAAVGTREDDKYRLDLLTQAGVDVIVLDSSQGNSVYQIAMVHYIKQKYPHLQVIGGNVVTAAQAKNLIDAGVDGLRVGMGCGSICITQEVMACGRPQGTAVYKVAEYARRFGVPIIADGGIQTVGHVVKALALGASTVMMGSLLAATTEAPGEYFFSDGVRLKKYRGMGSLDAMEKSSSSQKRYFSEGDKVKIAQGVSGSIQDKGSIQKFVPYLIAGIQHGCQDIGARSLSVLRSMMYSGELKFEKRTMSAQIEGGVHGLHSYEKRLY

[8] = molecular target: Inosine-5'-monophosphate dehydrogenase 2 (Homo sapiens) (UniProt P12268); assay: Inhibition of human IMPDH2 at 100 uM
Chain of Inosine-5'-monophosphate dehydrogenase 2 (Homo sapiens) (P12268 2-514 limits assumed): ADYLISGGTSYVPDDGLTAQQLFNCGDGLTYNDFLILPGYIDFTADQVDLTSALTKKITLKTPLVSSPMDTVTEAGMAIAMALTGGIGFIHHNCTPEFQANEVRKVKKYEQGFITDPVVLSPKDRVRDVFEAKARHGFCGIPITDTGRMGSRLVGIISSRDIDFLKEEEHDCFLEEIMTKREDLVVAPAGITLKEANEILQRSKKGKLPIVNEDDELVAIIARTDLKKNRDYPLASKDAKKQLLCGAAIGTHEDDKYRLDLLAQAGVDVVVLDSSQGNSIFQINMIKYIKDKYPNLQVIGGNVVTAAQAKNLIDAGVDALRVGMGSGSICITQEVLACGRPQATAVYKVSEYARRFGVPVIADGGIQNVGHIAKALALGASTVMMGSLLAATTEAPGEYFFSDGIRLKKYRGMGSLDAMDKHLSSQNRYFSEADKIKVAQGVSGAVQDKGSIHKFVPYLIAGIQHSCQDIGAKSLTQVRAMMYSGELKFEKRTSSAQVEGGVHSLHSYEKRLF

[9] = as §1
[10] = Inhibition of horse liver alcohol dehydrogenase; design: species or system Equus caballus

Structure (SMILES) | IC50 (NAD kinase [4]; read-out: IC50) [µM] | inhibition [5] | IC50 (NAD kinase [6]; read-out: IC50) [µM] | inhibition [7] | inhibition [8] | also measured
COC(=O)[C@@H]1Cc2cccc(c2)CNC(=O)C[C@H](NC(=O)[C@@H](NC(=O)CC(C)C)C(C)C)C(=O)N[C@@H](CC(C)C)P(=O)(O)O1 |  |  |  |  |  | Ki [1]: 0.0001 µM
COC(=O)[C@H](Cc1ccccc1)OP(=O)(O)[C@H](CC(C)C)NC(=O)[C@H](CC(N)=O)NC(=O)[C@@H](NC(=O)CC(C)C)C(C)C |  |  |  |  |  | Ki [1]: 0.042 µM
Nc1ncnc2c1ncn2[C@@H]1O[C@H](CSSC[C@H]2O[C@@H](n3cnc4c(N)ncnc43)[C@H](O)[C@@H]2O)[C@@H](O)[C@H]1O | 87 | inactive | 45 | inactive | inactive | Ki [2]: 20 µM; inhibition [3]: inactive; inhibition (Homo sapiens): inactive
CCc1nc(N)c2ncn([C@@H]3O[C@H](COP(=O)(O)OP(=O)(O)OC[C@H]4O[C@@H](c5nc(C(N)=O)cs5)[C@H](O)[C@@H]4O)[C@@H](O)[C@H]3O)c2n1 |  |  |  |  |  | Ki [9]: 0.001 µM
NC(=O)c1cccc([C@@H]2O[C@H](COP(=O)(O)OP(=O)(O)OC[C@H]3O[C@@H](n4cnc5c(N)ncnc54)[C@H](O)[C@@H]3O)[C@@H](O)[C@H]2O)c1 [BENZAMIDEADENINEDINUCLEOSIDE] |  |  | 200 |  |  | 
Nc1ncnc2c1nc(-c1ccccc1)n2[C@@H]1O[C@H](CSSC[C@H]2O[C@@H](n3c(-c4ccccc4)nc4c(N)ncnc43)[C@H](O)[C@@H]2O)[C@@H](O)[C@H]1O | 45 | inactive |  | inactive | inactive | IC50 (NAD kinase [6]): Not Active
NC(=O)c1csc([C@@H]2O[C@H](CSSC[C@H]3O[C@@H](n4cnc5c(N)ncnc54)[C@H](O)[C@@H]3O)[C@@H](O)[C@H]2O)n1 | 110 | inactive | 80 | inactive | inactive | inhibition [3]: inactive; inhibition (Homo sapiens): inactive
C#Cc1nc(N)c2ncn([C@@H]3O[C@H](COP(=O)(O)OP(=O)(O)OC[C@H]4O[C@@H](c5nc(C(N)=O)cs5)[C@H](O)[C@@H]4O)[C@@H](O)[C@H]3O)c2n1 |  |  |  |  |  | Ki [9]: 0.01 µM
Nc1ncnc2c1nc(Br)n2[C@@H]1O[C@H](CSSC[C@H]2O[C@@H](n3c(Br)nc4c(N)ncnc43)[C@H](O)[C@@H]2O)[C@@H](O)[C@H]1O | 6 | inactive | 19 | inactive | inactive | 
NC(=O)c1csc([C@@H]2O[C@H](CSSC[C@H]3O[C@@H](c4nc(C(N)=O)cs4)[C@H](O)[C@@H]3O)[C@@H](O)[C@H]2O)n1 |  | inactive |  | inactive | inactive | inhibition [3]: inactive; inhibition (Homo sapiens): inactive; IC50 (NAD kinase [4]): Not Active; IC50 (NAD kinase [6]): Not Active
Nc1ncnc2c1ncn2[C@@H]1O[C@H](CSSC[C@H]2O[C@@H](n3c(Br)nc4c(N)ncnc43)[C@H](O)[C@@H]2O)[C@@H](O)[C@H]1O | 6 | inactive | 14 | inactive | inactive | 
C[C@@]1(O)[C@@H](CSSC[C@H]2O[C@@H](n3cnc4c(N)ncnc43)[C@H](O)[C@]2(C)O)O[C@@H](n2cnc3c(N)ncnc32)[C@@H]1O |  | inactive |  | inactive | inactive | IC50 (NAD kinase [4]): Not Active; IC50 (NAD kinase [6]): Not Active
NC(=O)c1csc([C@@H]2O[C@H](COP(=O)(O)OP(=O)(O)OC[C@H]3O[C@@H](n4cnc5c(N)nc(I)nc54)[C@H](O)[C@@H]3O)[C@@H](O)[C@H]2O)n1 |  |  |  |  |  | Ki [9]: 0.02 µM
NC(=O)c1csc([C@@H]2O[C@H](COP(=O)(O)OP(=O)(O)OC[C@H]3O[C@@H](n4cnc5c(N)ncnc54)[C@H](O)[C@@H]3O)[C@@H](O)[C@H]2O)n1 [TIAZOFURIN ADENINE DINUCLEOTIDE] |  |  |  |  |  | Ki [9]: 0.1 µM; Ki [10]: 0.001 µM
C[C@@]1(O)[C@H](O)[C@@H](CSSC[C@H]2O[C@@H](n3cnc4c(N)ncnc43)[C@](C)(O)[C@@H]2O)O[C@H]1n1cnc2c(N)ncnc21 | 280 | inactive | 500 | inactive | inactive | 
